The results in this text go back to ChEMBL document CHEMBL1255473, “Homozygous triplicate mutations in three 16S rRNA genes responsible for high-level aminoglycoside resistance in Nocardia farcinica clinical isolates from a Canada-wide bovine mastitis epizootic” (2010).

≈ marks a conversion by molar mass, not a printed value. Calls of active or inactive are those of the source. The calls are words filed in the database; no cut-off is given here.

Assay [1] relates to Nocardia farcinica. Put plainly: Antimicrobial activity against amikacin-resistant Nocardia farcinica IFM 10580 after 3 days by broth microdilution method. The class given is functional. The gist of the method:
(§1)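 Broth microdilution in BHI medium with a range of aminoglycosides. Cells were incubated at 37°C, OD600 was measured, and the MIC was read on day 3 of incubation.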

Assay [2] concerns Nocardia farcinica. Put plainly: Antimicrobial activity against amikacin-susceptible Nocardia farcinica IFM 10152 harboring 16s rRNA A1408G mutant after 3 days by broth microdilution method. Type of assay: functional. Summed up: as §1
On the technique in general: Broth dilution looks for growth in wells or tubes with falling amounts of substance.

Assay [3] relates to Nocardia farcinica. Put plainly: Antimicrobial activity against amikacin-susceptible Nocardia farcinica IFM 10152 harboring 16s rRNA A1408G mutant after 5 days by broth microdilution method. The class given is functional. Summed up: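 Broth microdilution in BHI medium across several aminoglycosides. Cells were held at 37°C and MIC was determined from OD600 on day 5 of incubation.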

Assay [4] concerns Nocardia farcinica. The assay can be described thus: Antimicrobial activity against amikacin-susceptible Nocardia farcinica IFM 10152 after 3 days by broth microdilution method. Type of assay: functional. Summed up: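 Broth microdilution in BHI medium, final inoculum 10^4 CFU/ml. Host strain carried empty pNV19 vector. Cells incubated with serial aminoglycoside concentrations at 37°C for 3 days. MIC read from OD600.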

The test system of assay [5] is Nocardia farcinica. Put plainly: Antimicrobial activity against amikacin-susceptible Nocardia farcinica IFM 10152-M2 expressing rrnA A1408G and rrnC A1408G mutant genes after 3 days by broth microdilution method. Type of assay: functional. The note with it: IFM 10152-M2, 72 h. Summed up: as §1
The subject of assay [6] is Nocardia farcinica. Put plainly: Antimicrobial activity against amikacin-susceptible Nocardia farcinica IFM 10152-M3 expressing rrnA A1408G, rrnB A1408G and rrnC A1408G mutant genes after 3 days by broth microdilution method. The class given is functional. Conditions: IFM 10152-M3, 72 h. Summed up:
as §1

Assay [7] deals with Nocardia farcinica. The assay can be described thus: Antimicrobial activity against amikacin-susceptible Nocardia farcinica IFM 10152-M2 expressing wild type rrnB gene and plasmid encoded rrnA A1408G and rrnC A1408G mutant genes after 3 days by broth microdilution method. The class given is functional. The note with it: IFM 10152-M2, 72 h. Summed up: as §1
For assay [8], the system named is Nocardia farcinica. The assay can be described thus: Antimicrobial activity against amikacin-susceptible Nocardia farcinica isolate IFM 10152-M2 assessed as cell growth at 1024 ug/ml after 24 hrs. Type of assay: functional, organism-based.
For assay [9], the system named is Nocardia farcinica. Put plainly: Antimicrobial activity against amikacin-susceptible Nocardia farcinica isolate IFM 10152-M3 assessed as cell growth at 1024 ug/ml at <12 hrs. Type of assay: functional, organism-based.
In assay [10] the test system is Nocardia farcinica. The assay can be described thus: Antimicrobial activity against amikacin-resistant Nocardia farcinica IFM 10580 assessed as cell growth at 1024 ug/ml at <12 hrs. The class given is functional, organism-based. The gist of the method: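 Cells were cultured in the presence of 1,024 μg/ml amikacin and growth was followed over time.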
Assay [11] has as its system Nocardia farcinica. The assay can be described thus: Antimicrobial activity against amikacin-susceptible Nocardia farcinica isolate IFM 10152-M2 assessed as cell growth at 1024 ug/ml after 24 hrs.

A word on the MIC: it is the least concentration at which growth counts as inhibited. A high value points to weaker potency. `CN[C@H]1C[C@@H](N)[C@H](O)[C@@H](O[C@@H]2O[C@H](CO)[C@H](O)[C@H]3O[C@@]4(O[C@H]23)O[C@H]([C@H](N)CO)[C@H](O)[C@H](O)[C@H]4O)[C@@H]1O`: the minimal inhibitory concentration (MIC) in the assay on Nocardia farcinica [1] (IFM 10580, 72 h) came to 32 µg/mL (≈ 60.7 µM); in the assay with Nocardia farcinica [2] (IFM 10152, 72 h), 32 µg/mL (≈ 60.7 µM); against Nocardia farcinica [3] (IFM 10152, 120 h), 32 µg/mL (≈ 60.7 µM); in the assay with Nocardia farcinica [4] (IFM 10152, 72 h), 32 µg/mL (≈ 60.7 µM).

`CCN[C@@H]1C[C@H](N)[C@@H](O[C@H]2OC(CN)=CC[C@H]2N)[C@H](O)[C@H]1O[C@H]1OC[C@](C)(O)[C@H](NC)[C@H]1O` [NETILMICIN]: the MIC against Nocardia farcinica [1] (IFM 10580, 72 h) was greater than 1020 µg/mL; in the assay with Nocardia farcinica [2] (IFM 10152, 72 h), 4 µg/mL (≈ 8.41 µM); against Nocardia farcinica [3] (IFM 10152, 120 h), 32 µg/mL (≈ 67.3 µM); against Nocardia farcinica [4] (IFM 10152, 72 h), less than 1 µg/mL.

`CN[C@@H]1[C@H](O[C@H]2[C@H](O[C@H]3[C@H](O)[C@@H](O)[C@H](N=C(N)N)[C@@H](O)[C@@H]3N=C(N)N)O[C@@H](C)[C@]2(O)C=O)O[C@@H](CO)[C@H](O)[C@H]1O` [STREPTOMYCIN]: the MIC against Nocardia farcinica [1] (IFM 10580, 72 h) turned out to be 128 µg/mL (≈ 220 µM); in the assay with Nocardia farcinica [2] (IFM 10152, 72 h) it was 64 µg/mL (≈ 110 µM); in the assay on Nocardia farcinica [3] (IFM 10152, 120 h), 128 µg/mL (≈ 220 µM); in the assay with Nocardia farcinica [4] (IFM 10152, 72 h), 64 µg/mL (≈ 110 µM).

Turning to `NC[C@H]1O[C@H](O[C@H]2[C@H](O)[C@@H](O[C@H]3O[C@H](CO)[C@@H](O)[C@H](N)[C@H]3O)[C@H](N)C[C@@H]2N)[C@H](O)[C@@H](O)[C@@H]1O` [KANAMYCIN], the MIC is greater than 1020 µg/mL with Nocardia farcinica [1] (IFM 10580, 72 h); greater than 1020 µg/mL in the assay on Nocardia farcinica [2] (IFM 10152, 72 h); greater than 1020 µg/mL against Nocardia farcinica [3] (IFM 10152, 120 h); 256 µg/mL (≈ 528 µM) in the assay with Nocardia farcinica [4] (IFM 10152, 72 h).

`NCC[C@H](O)C(=O)N[C@@H]1C[C@H](N)[C@@H](O[C@H]2O[C@H](CN)CC[C@H]2N)[C@H](O)[C@H]1O[C@H]1O[C@H](CO)[C@@H](O)[C@H](N)[C@H]1O` [ARBEKACIN]: the MIC is greater than 1020 µg/mL against Nocardia farcinica [1] (IFM 10580, 72 h); 2 µg/mL (≈ 3.62 µM) against Nocardia farcinica [2] (IFM 10152, 72 h); greater than 1020 µg/mL against Nocardia farcinica [3] (IFM 10152, 120 h); less than 1 µg/mL in the assay with Nocardia farcinica [4] (IFM 10152, 72 h).

As to `NC[C@H]1O[C@H](O[C@H]2[C@H](O[C@@H]3O[C@H](CO)[C@@H](O)[C@H]3O)[C@@H](O)[C@H](N)C[C@@H]2N)[C@H](N)[C@@H](O)[C@@H]1O` [RIBOSTAMYCIN], the MIC is greater than 1020 µg/mL against Nocardia farcinica [1] (IFM 10580, 72 h); greater than 1020 µg/mL with Nocardia farcinica [2] (IFM 10152, 72 h); greater than 1020 µg/mL against Nocardia farcinica [3] (IFM 10152, 120 h); 256 µg/mL (≈ 563 µM) against Nocardia farcinica [4] (IFM 10152, 72 h).

For the molecule `NC[C@H]1O[C@H](O[C@H]2[C@H](O)[C@@H](O[C@H]3O[C@H](CO)[C@@H](O)[C@H](N)[C@H]3O)[C@H](N)C[C@@H]2N)[C@H](N)C[C@@H]1O` [TOBRAMYCIN], the MIC against Nocardia farcinica [1] (IFM 10580, 72 h) is greater than 1020 µg/mL; against Nocardia farcinica [2] (IFM 10152, 72 h), 64 µg/mL (≈ 137 µM); with Nocardia farcinica [3] (IFM 10152, 120 h), greater than 1020 µg/mL; in the assay with Nocardia farcinica [4] (IFM 10152, 72 h), 32 µg/mL (≈ 68.4 µM).

Regarding `CN[C@@H]1[C@@H](O)[C@@H](O[C@@H]2[C@@H](O)[C@H](O[C@H]3O[C@H](CN)[C@@H](O)[C@H](O)[C@H]3O)[C@@H](N)C[C@H]2NC(=O)[C@@H](O)CN)OC[C@]1(C)O` [ISEPAMICIN], the MIC in the assay with Nocardia farcinica [1] (IFM 10580, 72 h) was greater than 1020 µg/mL; against Nocardia farcinica [2] (IFM 10152, 72 h) it was 16 µg/mL (≈ 28.1 µM); in the assay on Nocardia farcinica [3] (IFM 10152, 120 h) it was 128 µg/mL (≈ 225 µM); against Nocardia farcinica [4] (IFM 10152, 72 h), less than 1 µg/mL.

Take `CN[C@@H]1[C@@H](O[C@H]2O[C@H](CO)[C@@H](N)[C@H](O)[C@H]2O)OC2C[C@@H](N)[C@@H](O[C@H]3[C@H](O)[C@@H](O)[C@H](N)C[C@@H]3N)OC2[C@@H]1O` (some centres undefined) [APRAMYCIN]: the MIC was greater than 1020 µg/mL against Nocardia farcinica [1] (IFM 10580, 72 h); 64 µg/mL (≈ 119 µM) against Nocardia farcinica [2] (IFM 10152, 72 h); 256 µg/mL (≈ 474 µM) with Nocardia farcinica [3] (IFM 10152, 120 h); 32 µg/mL (≈ 59.3 µM) against Nocardia farcinica [4] (IFM 10152, 72 h).

`NCC[C@H](O)C(=O)N[C@@H]1C[C@H](N)[C@@H](O[C@H]2O[C@H](CN)[C@@H](O)[C@H](O)[C@H]2O)[C@H](O)[C@H]1O[C@H]1O[C@H](CO)[C@@H](O)[C@H](N)[C@H]1O` [AMIKACIN]: the MIC against Nocardia farcinica [1] (IFM 10580, 72 h) was greater than 1020 µg/mL; against Nocardia farcinica [2] (IFM 10152, 72 h), 64 µg/mL (≈ 109 µM); against Nocardia farcinica [3] (IFM 10152, 120 h), greater than 1020 µg/mL; in the assay with Nocardia farcinica [5] it was less than 1 µg/mL; against Nocardia farcinica [6], greater than 1020 µg/mL; against Nocardia farcinica [7] it was greater than 1020 µg/mL. In addition, in the assay with Nocardia farcinica [4] (IFM 10152, 72 h), the MIC is less than 1 µg/mL. For the same molecule, the outcome in the assay with Nocardia farcinica [8], with Nocardia farcinica [9], in the assay with Nocardia farcinica [10] and in the assay with Nocardia farcinica [11] was inactive.

Turning to `NC[C@@H]1O[C@H](O[C@H]2[C@@H](O)[C@H](O[C@@H]3[C@@H](O)[C@H](N)C[C@H](N)[C@H]3O[C@H]3O[C@H](CN)[C@@H](O)[C@H](O)[C@H]3N)O[C@@H]2CO)[C@H](N)[C@@H](O)[C@@H]1O` [FRAMYCETIN], the MIC in the assay on Nocardia farcinica [1] (IFM 10580, 72 h) was greater than 1020 µg/mL; in the assay on Nocardia farcinica [2] (IFM 10152, 72 h) it was greater than 1020 µg/mL; with Nocardia farcinica [3] (IFM 10152, 120 h) it was greater than 1020 µg/mL; against Nocardia farcinica [4] (IFM 10152, 72 h) it was 16 µg/mL (≈ 26 µM).

Consider `NC[C@@H]1O[C@H](O[C@H]2[C@@H](O)[C@H](O[C@@H]3[C@@H](O)[C@H](N)C[C@H](N)[C@H]3O[C@H]3O[C@H](CO)[C@@H](O)[C@H](O)[C@H]3N)O[C@@H]2CO)[C@H](N)[C@@H](O)[C@@H]1O` [PAROMOMYCIN], for which the MIC is greater than 1020 µg/mL in the assay with Nocardia farcinica [1] (IFM 10580, 72 h); greater than 1020 µg/mL in the assay with Nocardia farcinica [2] (IFM 10152, 72 h); greater than 1020 µg/mL against Nocardia farcinica [3] (IFM 10152, 120 h); 8 µg/mL (≈ 13 µM) against Nocardia farcinica [4] (IFM 10152, 72 h).

In the case of GENTAMICIN, the MIC in the assay on Nocardia farcinica [1] is greater than 1020 µg/mL; in the assay with Nocardia farcinica [2] it was 256 µg/mL; with Nocardia farcinica [3] it was greater than 1020 µg/mL; with Nocardia farcinica [4], 64 µg/mL.
